Reference: ChEMBL document CHEMBL1955787, “Design and synthesis of novel magnolol derivatives as potential antimicrobial and antiproliferative compounds” (Eur J Med Chem, 2012)
Values after ≈ are worked out from the molar mass of the structure shown. Active and inactive are the calls of the source. No cut-off for these calls is given here.

Experiments:
Staphylococcus aureus [1] = assay: Antibacterial activity against methicillin-resistant Staphylococcus aureus 15187 after 24 hrs by micro dilution method; type: functional; settings: Staphylococcus aureus, 15187, 24 h
In short: (§1)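 Broth microdilution in Mueller Hinton broth, two-fold serial dilutions, final 0.25 to 256 µg mL-1. Inoculum from 24 h culture in saline, set to 0.5 McFarland, diluted to a final 5 × 10^6 CFU mL-1. Plates held at 37 °C for 24 h and read by eye. MIC is the lowest concentration with no turbidity.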

Candida albicans = assay: Antifungal activity against Candida albicans ATCC 90028; type: functional
PC-3 = assay: Antiproliferative activity against human PC3 cells after 48 hrs by sulforhodamine B assay; type: functional, cell-based; settings: PC-3, 48 h
In short: (§2)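 Sulforhodamine B assay following NCI guidelines. Log-phase cells seeded at 10^4 cells/well and allowed to attach for 24 h at 37 °C, 5% CO2. Exposed 48 h to 1:10 serial dilutions, four replicate wells per condition. Fixed with 50% cold TCA for 1 h at 4 °C, stained, dye dissolved in tris buffer, OD read at 540 nm. Blank-subtracted growth expressed relative to untreated (100%) and reported as IC50.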

Enterococcus [2] = assay: Antibacterial activity against vancomycin-resistant Enterococcus treated for 24 hrs followed by compound treated at 2 to 16 times MIC measured after 24 hrs by micro dilution method; type: functional
In short: (§3)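 MBC taken from the same 24 h microdilution plates (Mueller Hinton broth, final inoculum 5 × 10^6 CFU mL-1, 37 °C). […] Spots were incubated 24 h and colonies counted. MBC is the lowest concentration giving a 3 log drop from the starting inoculum.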

Staphylococcus aureus [3] = assay: Antibacterial activity against Staphylococcus aureus ATCC 29213 after 24 hrs by micro dilution method; type: functional; settings: ATCC 29213, 24 h
In short: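 Broth microdilution in Mueller Hinton broth. Inoculum from a 24 h culture in saline, set to 0.5 McFarland and diluted to a final 5 × 10^6 CFU mL-1. Two-fold serial dilutions, final 0.25–256 µg mL-1. Incubated 37 °C for 24 h and read visually. MIC is the lowest concentration with no turbidity.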

MOLT-4 = assay: Antiproliferative activity against human MOLT4 cells after 48 hrs by sulforhodamine B assay; type: functional, cell-based; settings: MOLT-4, 48 h; in short: as §2
Staphylococcus aureus [4] = assay: Antibacterial activity against methicillin-resistant Staphylococcus aureus 15187 treated for 24 hrs followed by compound treated at 2 to 16 times MIC measured after 24 hrs by micro dilution method; type: functional; settings: Staphylococcus aureus, 15187, 24 h; in short: as §3
Enterococcus [5] = assay: Antibacterial activity against vancomycin-resistant Enterococcus after 24 hrs by micro dilution method; type: functional; in short: as §1
Staphylococcus aureus [6] = assay: Antibacterial activity against Staphylococcus aureus ATCC 29213 treated for 24 hrs followed by compound treated at 2 to 16 times MIC measured after 24 hrs by micro dilution method; type: functional; settings: ATCC 29213, 24 h
Aspergillus fumigatus = assay: Antifungal activity against Aspergillus fumigatus LSI-II; type: functional
HL-60 [7] = assay: Antiproliferative activity against human HL60 cells after 48 hrs by sulforhodamine B assay; type: functional, cell-based; settings: HL-60, 48 h; in short: as §2
HL-60 [8] = assay: Cell cycle arrest in human HL60 cells assessed as accumulation at sub-G1 phase at 10 uM after 18 hrs using propidium iodide staining by flow cytometry; type: functional
In short: (§4)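 Time-course sub-G1 analysis of HL-60 cells exposed to 10 µM and sampled at 0, 6, 9, 18 and 24 h. Ethanol fixation, RNase A and propidium iodide staining as for the dose series, then flow cytometric DNA content at 488 nm excitation.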

HL-60 [9] = assay: Cell cycle arrest in human HL60 cells assessed as accumulation at sub-G1 phase at 10 uM after 6 hrs using propidium iodide staining by flow cytometry; type: functional; in short: as §4
HL-60 [10] = assay: Cell cycle arrest in human HL60 cells assessed as accumulation at sub-G1 phase after 24 hrs using propidium iodide staining by flow cytometry; type: functional, cell-based
In short: (§5)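 Cell-cycle (sub-G1) profiling of HL-60 cells at 1 × 10^6 per well, treated 24 h at 1, 10, 30 or 100 µM. Washed in ice-cold PBS, fixed in 70% ethanol at -20 °C for 30 min. Treated with RNase A (0.1 mg/mL) at 37 °C for 30 min, then propidium iodide (50 µg/mL) for 30 min on ice in the dark. Read with doublet discrimination and 488 nm excitation.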

HL-60 [11] = assay: Cell cycle arrest in human HL60 cells assessed as accumulation at sub-G1 phase at 30 uM after 24 hrs using propidium iodide staining by flow cytometry; type: functional; in short: as §5
HL-60 [12] = assay: Cell cycle arrest in human HL60 cells assessed as accumulation at sub-G1 phase at 100 uM after 24 hrs using propidium iodide staining by flow cytometry; type: functional; in short: as §5
HL-60 [13] = assay: Cell cycle arrest in human HL60 cells assessed as accumulation at sub-G1 phase at 10 uM after 9 hrs using propidium iodide staining by flow cytometry; type: functional; in short: as §4
HL-60 [14] = assay: Cell cycle arrest in human HL60 cells assessed as accumulation at sub-G1 phase at 1 uM after 24 hrs using propidium iodide staining by flow cytometry; type: functional; in short: as §5
HL-60 [15] = assay: Induction of apoptosis in human HL60 cells assessed as DNA discrete ladder pattern formation at 5 to 30 uM after 24 hrs using ethidium bromide staining by agarose gel electrophoresis analysis; type: functional, cell-based
HL-60 [16] = assay: Cell cycle arrest in human HL60 cells assessed as accumulation at sub-G1 phase at 10 uM after 24 hrs using propidium iodide staining by flow cytometry; type: functional; in short: as §4
HL-60 [17] = assay: Cell cycle arrest in human HL60 cells assessed as accumulation at sub-G1 phase at 10 uM after 3 hrs using propidium iodide staining by flow cytometry; type: functional

SMILES | MIC (Staphylococcus aureus [1]) [µg/mL] | MIC (Candida albicans) | IC50 (PC-3) [µM] | MBC (Enterococcus [2]) [µg/mL] | MIC (Staphylococcus aureus [3]) [µg/mL] | IC50 (MOLT-4) [µM] | MBC (Staphylococcus aureus [4]) [µg/mL] | MIC (Enterococcus [5]) [µg/mL] | MBC (Staphylococcus aureus [6]) [µg/mL] | MIC (Aspergillus fumigatus) | IC50 (HL-60 [7]) [µM] | other results
CCCc1cc(I)c(O)c(-c2cc(CCC)cc(I)c2O)c1 | 64 (≈ 123 µM) | inactive | 7 | 64 (≈ 123 µM) | 64 (≈ 123 µM) | 18 | 64 (≈ 123 µM) | 64 (≈ 123 µM) | 64 (≈ 123 µM) | inactive | 7 | 
C=CCc1cc(O)c(O)c(-c2cc(CC=C)cc(OC)c2O)c1 | 16 (≈ 51.2 µM) | inactive | > 100 | 128 (≈ 410 µM) | 16 (≈ 51.2 µM) | > 100 | 64 (≈ 205 µM) | 32 (≈ 102 µM) | 16 (≈ 51.2 µM) | inactive | > 100 | 
CCCc1ccc(O)c(-c2cc(CCC)cc(Cl)c2O)c1 | > 256 | inactive | > 100 | > 256 | > 256 | > 100 | > 256 | > 256 | > 256 | inactive | 85 | 
C=CCc1cc(OC)c(O)c(-c2cc(CC=C)cc(OC)c2O)c1 | > 256 | 64 µg/mL (≈ 196 µM) | > 100 | > 256 | > 256 | > 100 | > 256 | > 256 | > 256 | 32 µg/mL (≈ 98 µM) | > 100 | 
CCCc1cc(Cl)c(O)c(-c2cc(CCC)cc(Cl)c2O)c1 | 4 (≈ 11.8 µM) | inactive | > 100 | 8 (≈ 23.6 µM) | 4 (≈ 11.8 µM) | > 100 | 4 (≈ 11.8 µM) | 8 (≈ 23.6 µM) | 4 (≈ 11.8 µM) | inactive | > 100 | 
O=C(O)c1cn(C2CC2)c2cc(N3CCNCC3)c(F)cc2c1=O [CIPROFLOXACIN] | 8 (≈ 24.1 µM) |  |  | 64 (≈ 193 µM) | 0.25 (≈ 0.754 µM) |  | 8 (≈ 24.1 µM) | 32 (≈ 96.6 µM) | 0.5 (≈ 1.51 µM) |  |  | 
CCCc1cc(Br)c(O)c(-c2cc(CCC)cc(Br)c2O)c1 | 4 (≈ 9.34 µM) | inactive | 95 | 8 (≈ 18.7 µM) | 4 (≈ 9.34 µM) | 55 | 4 (≈ 9.34 µM) | 4 (≈ 9.34 µM) | 4 (≈ 9.34 µM) | inactive | 30 | 
CCCc1ccc(O)c(-c2cc(CCC)cc(Br)c2O)c1 | 16 (≈ 45.8 µM) | inactive | > 100 | 32 (≈ 91.6 µM) | 8 (≈ 22.9 µM) | > 100 | 16 (≈ 45.8 µM) | 16 (≈ 45.8 µM) | 8 (≈ 22.9 µM) | inactive | > 100 | 
CCCCc1ccc(O)c(-c2cc(CCCC)cc(I)c2O)c1 | > 256 | inactive | 60 | > 256 | > 256 | 66 | > 256 | > 256 | > 256 | inactive | 50 | 
CCCCc1cc(I)c(O)c(-c2cc(CCCC)cc(I)c2O)c1 | 4 (≈ 7.27 µM) | inactive | 2 | 8 (≈ 14.5 µM) | 4 (≈ 7.27 µM) | 10 | 4 (≈ 7.27 µM) | 4 (≈ 7.27 µM) | 4 (≈ 7.27 µM) | inactive | 2 | Activity (HL-60 [8]): 44%; Activity (HL-60 [9]): 21%; Activity (HL-60 [10]): Dose-dependent effect; Activity (HL-60 [11]): 67%; Activity (HL-60 [12]): 78%; Activity (HL-60 [13]): 33%; Activity (HL-60 [14]): 12%; Activity (HL-60 [15]): Active; Activity (HL-60 [16]): 52%; Activity (HL-60 [17]): 14%
CCCCc1ccc(O)c(-c2cc(CCCC)cc(Cl)c2O)c1 | > 256 | inactive | > 100 | > 256 | > 256 | > 100 | > 256 | > 256 | > 256 | inactive | > 100 | 
C=CCc1cc(O)c(O)c(-c2cc(CC=C)cc(O)c2O)c1 | 16 (≈ 53.6 µM) | 128 µg/mL (≈ 429 µM) | > 100 | 32 (≈ 107 µM) | 8 (≈ 26.8 µM) | > 100 | 16 (≈ 53.6 µM) | 16 (≈ 53.6 µM) | 8 (≈ 26.8 µM) | 64 µg/mL (≈ 215 µM) | > 100 | 
C=CCc1ccc(O)c(-c2cc(CC=C)ccc2O)c1 [MAGNOLOL] | 32 (≈ 120 µM) |  | 62 | 32 (≈ 120 µM) | 16 (≈ 60.1 µM) | 58 | 32 (≈ 120 µM) | 32 (≈ 120 µM) | 32 (≈ 120 µM) |  | 48 | 
CCCCc1cc(Cl)c(O)c(-c2cc(CCCC)cc(Cl)c2O)c1 | 8 (≈ 21.8 µM) | inactive | > 100 | 16 (≈ 43.6 µM) | 8 (≈ 21.8 µM) | > 100 | 8 (≈ 21.8 µM) | 8 (≈ 21.8 µM) | 8 (≈ 21.8 µM) | inactive | 90 | 
CCCc1ccc(O)c(-c2cc(CCC)cc(I)c2O)c1 | > 256 | inactive | 63 | > 256 | > 256 | 60 | > 256 | > 256 | > 256 | inactive | 45 | 
O=c1[nH]cc(F)c(=O)[nH]1 [FLUOROURACIL] |  |  | 2.1 |  |  | 3.2 |  |  |  |  | 266 | 
CC[C@H]1OC(=O)[C@H](C)[C@@H](O[C@H]2C[C@@](C)(OC)[C@@H](O)[C@H](C)O2)[C@H](C)[C@@H](O[C@@H]2O[C@H](C)C[C@H](N(C)C)[C@H]2O)[C@](C)(O)C[C@@H](C)C(=O)[C@H](C)[C@@H](O)[C@]1(C)O [ERYTHROMYCIN] | 64 (≈ 87.2 µM) |  |  | 64 (≈ 87.2 µM) | 0.5 (≈ 0.681 µM) |  | 64 (≈ 87.2 µM) | 64 (≈ 87.2 µM) | 1 (≈ 1.36 µM) |  |  | 
CCCCc1cc(Br)c(O)c(-c2cc(CCCC)cc(Br)c2O)c1 | 8 (≈ 17.5 µM) | inactive | > 100 | 16 (≈ 35.1 µM) | 8 (≈ 17.5 µM) | > 100 | 8 (≈ 17.5 µM) | 8 (≈ 17.5 µM) | 8 (≈ 17.5 µM) | inactive | > 100 | 
CCCCc1ccc(O)c(-c2cc(CCCC)cc(Br)c2O)c1 | 1 (≈ 2.65 µM) | inactive | 74 | 2 (≈ 5.3 µM) | 2 (≈ 5.3 µM) | 35 | 1 (≈ 2.65 µM) | 1 (≈ 2.65 µM) | 2 (≈ 5.3 µM) | inactive | 25 | 
